According to ChEMBL document CHEMBL1134459 (J Med Chem, 2001):
Values after ≈ are worked out from the molar mass of the structure shown.

How the values were obtained:
E-selectin [1] = molecular target: T1, E-selectin (Homo sapiens, UniProt P16581); assay: Inhibition of selectin E in human endothelial cells; format: cell-based, Endothelial cell
T1 sequence (P16581 whole entry): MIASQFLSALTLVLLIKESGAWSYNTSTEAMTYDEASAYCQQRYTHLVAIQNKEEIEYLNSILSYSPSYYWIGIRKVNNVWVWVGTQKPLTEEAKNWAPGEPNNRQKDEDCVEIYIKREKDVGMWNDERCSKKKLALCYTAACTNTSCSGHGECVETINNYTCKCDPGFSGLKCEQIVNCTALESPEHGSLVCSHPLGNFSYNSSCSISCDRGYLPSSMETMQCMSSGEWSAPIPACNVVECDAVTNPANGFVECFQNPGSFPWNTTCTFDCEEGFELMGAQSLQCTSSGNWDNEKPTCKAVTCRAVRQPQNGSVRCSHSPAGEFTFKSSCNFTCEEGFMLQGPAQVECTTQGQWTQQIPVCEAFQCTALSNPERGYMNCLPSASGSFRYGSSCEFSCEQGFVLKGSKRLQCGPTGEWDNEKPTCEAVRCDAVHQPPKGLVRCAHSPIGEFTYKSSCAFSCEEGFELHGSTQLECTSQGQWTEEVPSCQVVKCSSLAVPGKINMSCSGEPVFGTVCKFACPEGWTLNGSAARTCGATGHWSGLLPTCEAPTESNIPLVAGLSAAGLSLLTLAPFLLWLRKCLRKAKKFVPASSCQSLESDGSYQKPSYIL
Method in brief: (§1)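 Whole-cell ELISA on primary HUVECs plated at 5 × 10^4 cells/mL in EBM/2% FBS with growth supplements. Compound preincubated 24 h at 37 °C, then inducer added (TNFα at 5 ng/mL final, or IL-1β or PMA in its place) for 6 h at 37 °C. Mouse monoclonal anti-E-selectin, anti-ICAM-1 or anti-VCAM-1 was applied overnight at 4 °C, then HRP anti-mouse IgG. Detection with OPD, A490. Triplicate assays.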

[2] = molecular target: T2, Intercellular adhesion molecule 1 (Homo sapiens, UniProt P05362); assay: Inhibition of intercellular adhesion molecule-1 (ICAM1) in human endothelial cells; format: cell-based, Endothelial cell; method in brief: as §1
T2 sequence (P05362 whole entry): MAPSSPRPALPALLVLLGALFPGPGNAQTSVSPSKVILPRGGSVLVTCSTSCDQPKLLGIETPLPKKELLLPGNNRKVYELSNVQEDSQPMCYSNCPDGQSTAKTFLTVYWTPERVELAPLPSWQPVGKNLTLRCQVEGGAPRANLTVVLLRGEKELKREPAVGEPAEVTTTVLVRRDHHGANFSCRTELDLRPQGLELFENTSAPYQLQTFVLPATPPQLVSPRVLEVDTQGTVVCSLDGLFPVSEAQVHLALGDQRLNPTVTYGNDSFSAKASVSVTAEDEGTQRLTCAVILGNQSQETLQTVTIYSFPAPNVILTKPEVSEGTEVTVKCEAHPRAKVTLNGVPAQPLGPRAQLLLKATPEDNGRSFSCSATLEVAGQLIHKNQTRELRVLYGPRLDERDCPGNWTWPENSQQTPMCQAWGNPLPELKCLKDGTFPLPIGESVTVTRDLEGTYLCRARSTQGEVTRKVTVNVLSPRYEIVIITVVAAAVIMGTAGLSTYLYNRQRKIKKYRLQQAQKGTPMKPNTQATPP

[3] = Toxicity in HUVEC cell lysates.; format: cell-based, Lysate; conditions: human
[4] = molecular target: T2, Intercellular adhesion molecule 1; assay: In vitro inhibitory potency compared to IL1-beta induced Intercellular adhesion molecule-1 in human endothelial cells (ELISA assay); format: cell-based, Endothelial cell
Method in brief: (§2)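 Primary HUVECs seeded at 5 × 10^4 cells/mL in EBM/2% FBS with EGF, bovine brain extract and gentamicin. Compound added next day for 24 h at 37 °C, then inducer (IL-1β or PMA, level not stated) for 6 h at 37 °C. Whole-cell ELISA used mouse monoclonal anti-ICAM-1 or anti-VCAM-1, HRP donkey anti-mouse IgG and OPD, read at 490 nm. Run in triplicate.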

[5] = molecular target: T3, Vascular cell adhesion protein 1 (Homo sapiens) (UniProt P19320); conditions: Endothelial cell
T3 sequence (whole entry): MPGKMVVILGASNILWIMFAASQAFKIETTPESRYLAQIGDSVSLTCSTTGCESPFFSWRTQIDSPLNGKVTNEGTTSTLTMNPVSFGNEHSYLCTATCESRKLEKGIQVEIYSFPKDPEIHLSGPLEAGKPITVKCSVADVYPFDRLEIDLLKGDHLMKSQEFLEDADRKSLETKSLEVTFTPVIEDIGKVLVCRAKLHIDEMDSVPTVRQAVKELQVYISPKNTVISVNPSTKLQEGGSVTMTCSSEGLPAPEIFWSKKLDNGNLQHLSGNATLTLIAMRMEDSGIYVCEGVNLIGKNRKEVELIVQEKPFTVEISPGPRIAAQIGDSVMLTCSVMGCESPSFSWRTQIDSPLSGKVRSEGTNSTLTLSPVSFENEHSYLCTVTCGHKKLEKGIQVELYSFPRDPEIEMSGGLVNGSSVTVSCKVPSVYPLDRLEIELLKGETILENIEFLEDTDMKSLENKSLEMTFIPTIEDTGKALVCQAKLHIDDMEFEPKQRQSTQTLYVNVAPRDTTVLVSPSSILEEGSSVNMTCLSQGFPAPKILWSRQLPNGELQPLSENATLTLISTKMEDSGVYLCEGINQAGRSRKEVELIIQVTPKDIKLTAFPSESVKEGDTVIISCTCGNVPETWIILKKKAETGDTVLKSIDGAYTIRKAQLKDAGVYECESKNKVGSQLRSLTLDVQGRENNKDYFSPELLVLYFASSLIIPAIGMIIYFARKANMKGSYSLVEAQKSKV

[6] = molecular target: T4, E-selectin (Homo sapiens) (UniProt P16581); assay: In vitro inhibitory potency compared to PMA induced Selectin E expression in human endothelial cells (ELISA assay) at 1 uM; format: cell-based; conditions: Endothelial cell
T4 sequence (whole entry): T1 sequence (P16581 whole entry)
Method in brief: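 HUVEC whole-cell ELISA with PMA substituted for TNFα as inducer. Compound preincubated 24 h at 37 °C, then 6 h induction at 37 °C. E-selectin detected with mouse monoclonal antibody and HRP anti-mouse IgG, OPD development, A490. Value given as percent inhibition at a single concentration of 1 µM.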

[7] = molecular target: T2, Intercellular adhesion molecule 1; assay: In vitro inhibitory potency compared to PMA induced Intercellular adhesion molecule-1 expression in human endothelial cells (ELISA assay); format: cell-based, Endothelial cell; method in brief: as §2
[8] = molecular target: T2, Intercellular adhesion molecule 1; assay: In vitro inhibitory potency compared to TNF-alpha induced Intercellular adhesion molecule-1 in human endothelial cells (ELISA assay); format: cell-based, Endothelial cell
Method in brief: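 Primary HUVECs seeded at 5 × 10^4 cells/mL in EBM/2% FBS with supplements. After 24 h of compound at 37 °C, TNFα was added to 5 ng/mL final for 6 h at 37 °C. Cell-surface ICAM-1 was detected with a mouse monoclonal antibody, then HRP anti-mouse IgG and OPD, with absorbance at 490 nm. Triplicate determinations.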

E-selectin [9] = molecular target: T1, E-selectin; assay: In vitro inhibitory potency compared to TNF-alpha induced Selectin E expression in human endothelial cells (ELISA assay); format: cell-based, Endothelial cell; method in brief: as §1
E-selectin [10] = molecular target: T1, E-selectin; assay: In vitro inhibitory potency compared to IL1-beta induced Selectin E in human endothelial cells (ELISA assay); format: cell-based, Endothelial cell; method in brief: as §1
[11] = Solubility in pH 7.4 buffer.; format: physicochemical
[12] = Solubility in pH 7.4 buffer; format: physicochemical

IC50 (E-selectin [1])	IC50 [2]	Compound	further results
0.77 µM	0.73 µM	CNC(=O)c1cc2c(Oc3ccc(C(=O)NCCN4CCOCC4)cc3)cncc2s1	
0.002 µM	0.006 µM	CNC(=O)c1cc2c(Oc3ccc(-n4ccnc4)cc3)cncc2s1	IC50 [3]: > 10 µM
0.15 µM	0.36 µM	CNC(=O)c1cc2c(Oc3ccc(-c4cncn4C)cc3)cncc2s1	
0.006 µM	0.004 µM	NC(=O)c1cc2c(Oc3ccc(I)cc3)cncc2s1	
0.02 µM	0.02 µM	Cc1ccc(Oc2cncc3sc(C(N)=O)cc23)cc1	IC50 [3]: 91 µM
0.035 µM	0.042 µM	NC(=O)c1cc2c(Oc3ccc(N)cc3)cncc2s1	
0.035 µM	0.079 µM	CNC(=O)c1cc2c(Oc3ccc(N4CCOCC4)cc3)cncc2s1	
0.076 µM	0.047 µM	CC(C)c1ccc(Oc2cncc3sc(C(N)=O)cc23)cc1	IC50 [3]: 34 µM
0.02 µM	0.018 µM	CCOC(=O)c1ccc(Oc2cncc3sc(C(N)=O)cc23)cc1	
0.028 µM	0.022 µM	CNC(=O)c1cc2c(Oc3ccc(-c4noc(C(F)(F)F)n4)cc3)cncc2s1	
0.007 µM	0.008 µM	CNC(=O)c1cc2c(Oc3ccc(COCCOC)cc3)cncc2s1	solubility [11]: 25.7 µg/mL (≈ 69 µM)
0.005 µM	0.006 µM	COCCOCc1ccc(Oc2cncc3sc(C(N)=O)cc23)cc1	
0.013 µM	0.059 µM	CNC(=O)c1cc2c(Oc3ccc(C(=N)NO)cc3)cncc2s1	IC50 [3]: > 10 µM
0.016 µM	0.016 µM	COCc1ccc(Oc2cncc3sc(C(N)=O)cc23)cc1	solubility [11]: 6.2 µg/mL (≈ 19.7 µM)
0.11 µM	0.026 µM	CCOCCOCCOCC(F)(F)c1ccc(Oc2cncc3sc(C(=O)NC)cc23)cc1	
0.009 µM	0.025 µM	CNC(=O)c1cc2c(Oc3ccc(-c4ccccc4)cc3)cncc2s1	
0.013 µM	0.017 µM	CNC(=O)c1cc2c(Oc3ccc(COC)cc3)cncc2s1	solubility [12]: 4.8 µg/mL (≈ 14.6 µM)
> 1 µM	> 1 µM	CNC(=O)c1cc2c(Oc3ccc(-c4nn[nH]n4)cc3)cncc2s1	
0.005 µM	0.006 µM	CNC(=O)c1cc2c(Oc3ccc(-c4cccs4)cc3)cncc2s1	
0.67 µM	0.68 µM	NC(=O)c1cc2c(Oc3ccc(C(O)CO)cc3)cncc2s1 (stereo unspecified)	solubility [11]: 15.3 µg/mL (≈ 46.3 µM)
0.18 µM	0.16 µM	CNC(=O)c1cc2c(Oc3ccc(-n4cncn4)cc3)cncc2s1	
0.002 µM	0.0014 µM	NC(=O)c1cc2c(Oc3ccc(COC4CCCCO4)cc3)cncc2s1 (stereo unspecified)	
0.83 µM	0.58 µM	CNC(=O)c1cc2c(Oc3ccc(/C=C/C(=O)NCC(O)CO)cc3)cncc2s1 (stereo unspecified)	

Second part, the molecule before the results:

Compound	IC50 (E-selectin [1])	IC50 [2]	further results
NC(=O)c1cc2c(Oc3ccc(C(=O)N(C(=O)NC4CCCCC4)C4CCCCC4)cc3)cncc2s1	0.115 µM	0.116 µM	
CNC(=O)c1cc2c(Oc3ccc(/C=C/C(=O)NCCN4CCOCC4)cc3)cncc2s1	0.043 µM	0.053 µM	
NC(=O)c1cc2c(Oc3ccc(/C=C/C(=O)NCC(O)CO)cc3)cncc2s1 (stereo unspecified)	> 0.715 µM	0.79 µM	
NC(=O)c1cc2c(Oc3ccc(C(=O)NCCN4CCOCC4)cc3)cncc2s1	> 1 µM	> 1 µM	
CCOC(=O)c1cccc(Oc2cncc3sc(C(N)=O)cc23)c1	0.63 µM	0.68 µM	
CNC(=O)c1cc2c(Oc3ccc(/C=C/C(=O)NCCc4c[nH]cn4)cc3)cncc2s1	0.6 µM	0.67 µM	
NC(=O)c1cc2c(Oc3cccc(C(F)(F)F)c3)cncc2s1	0.87 µM	0.76 µM	
CNC(=O)c1cc2c(Oc3ccc(Cl)cc3)cncc2s1	0.008 µM	0.017 µM	IC50 [4]: 0.01 µM; Inhibition at 1uM [5]: 49%; inhibition [6]: 43%; IC50 [7]: 0.015 µM; IC50 [8]: 0.015 µM; IC50 (E-selectin [9]): 0.02 µM; IC50 (E-selectin [10]): 0.025 µM
NC(=O)c1cc2c(Oc3ccc(C(=O)N4CCOCC4)cc3)cncc2s1	0.87 µM	0.83 µM	
NC(=O)c1cc2c(Oc3ccc(/C=C/C(=O)NCCN4CCOCC4)cc3)cncc2s1	0.034 µM	0.032 µM	
CCOCCOCCOCC1(c2ccc(Oc3cncc4sc(C(=O)NC)cc34)cc2)CC1			IC50 [3]: > 10 µg/mL
COCCOCCOCc1ccc(Oc2cncc3sc(C(N)=O)cc23)cc1			solubility [11]: 160 µg/mL (≈ 398 µM)
NC(=O)c1cc2c(Oc3ccc(CO)cc3)cncc2s1			solubility [12]: 6.9 µg/mL (≈ 23 µM)
CNC(=O)c1cc2c(Oc3ccc(/C=C/C(=O)NCCN(CCO)CCO)cc3)cncc2s1	0.68 µM	0.6 µM	
NC(=O)c1cc2c(Oc3ccc(Cl)cc3Br)cncc2s1	0.11 µM	0.3 µM	
NC(=O)c1cc2c(Oc3cccc(Br)c3)cncc2s1	0.08 µM	0.11 µM	
Cc1cc(Cl)ccc1Oc1cncc2sc(C(N)=O)cc12	0.37 µM	0.58 µM	
NC(=O)c1cc2c(Oc3ccc(Cl)c(F)c3)cncc2s1	0.008 µM	0.01 µM	
NC(=O)c1cc2c(Oc3ccc(/C=C/C(=O)NCCN(CCO)CCO)cc3)cncc2s1	0.65 µM	0.82 µM	
